In ChEMBL document CHEMBL3272149, “Synthesis and antibacterial activity of some derivatives of tolypomycinone. Relationship between structure and activity in ansamycins” (J Med Chem, 1977):
In brackets after ≈: the same amount, converted by molar mass.

Legend:
Type in all cases: functional
Staphylococcus aureus = assay: Antibacterial activity against Staphylococcus aureus 209 P(FDA) assessed as inhibition of visible growth after 24 hrs by serial dilution method
Klebsiella pneumoniae = assay: Antibacterial activity against Klebsiella pneumoniae Ottaviani assessed as inhibition of visible growth after 24 hrs by serial dilution method
Escherichia coli = assay: Antibacterial activity against Escherichia coli MC/35 assessed as inhibition of visible growth after 24 hrs by serial dilution method; conditions: MC/35, 24 h
[1] = test system: Salmonella enterica subsp. enterica serovar Paratyphi B; assay: Antibacterial activity against Salmonella paratyphi B 0248 K assessed as inhibition of visible growth after 24 hrs by serial dilution method
Procedure, shortened: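 Broth tube serial dilution in Brain Heart Infusion medium; inoculum 10^6 cells/mL; incubation 24 h at 35 °C; MIC taken as the lowest antibiotic concentration that prevented visible growth.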

| Compound | MIC (Staphylococcus aureus) [µg/mL] | MIC (Klebsiella pneumoniae) [µg/mL] | MIC (Escherichia coli) [µg/mL] | MIC [1] [µg/mL] |
| --- | --- | --- | --- | --- |
| COC1/C=C/OC2(C)Oc3c(C)c(O)c4c(c3C2=O)C(=O)C=C(NC(=O)/C(C)=C\C(=O)C2CC2C(O)C(C)C(O)C(C)C(OC(C)=O)C1C)C4=O (centres undefined) [TOLYPOMYCINONE] | 0.5 (≈ 0.704 µM) | – | – | – |
| CO[C@H]1/C=C/O[C@@]2(C)Oc3c(C)c(O)c4c(c3C2=O)C(=O)C(NCc2ccncc2)=C(NC(=O)/C(C)=C\C(=O)[C@@H]2C[C@@H]2[C@H](O)[C@@H](C)[C@@H](O)[C@@H](C)[C@H](OC(C)=O)[C@@H]1C)C4=O | 0.005 (≈ 0.00613 µM) | 100 (≈ 123 µM) | 25 (≈ 30.6 µM) | 12 (≈ 14.7 µM) |
| CO[C@H]1/C=C/O[C@@]2(C)Oc3c(C)c(O)c4c(c3C2=O)C(=O)C(NCCCN2CCN(C)CC2)=C(NC(=O)/C(C)=C\C(=O)[C@@H]2C[C@@H]2[C@H](O)[C@@H](C)[C@@H](O)[C@@H](C)[C@H](OC(C)=O)[C@@H]1C)C4=O | 0.025 (≈ 0.0289 µM) | 25 (≈ 28.9 µM) | 12 (≈ 13.9 µM) | 3 (≈ 3.47 µM) |
| CO[C@H]1/C=C/O[C@@]2(C)Oc3c(C)c(O)c4c(c3C2=O)C(=O)C(NCc2ccccn2)=C(NC(=O)/C(C)=C\C(=O)[C@@H]2C[C@@H]2[C@H](O)[C@@H](C)[C@@H](O)[C@@H](C)[C@H](OC(C)=O)[C@@H]1C)C4=O | < 0.005 | 12 (≈ 14.7 µM) | 6 (≈ 7.35 µM) | 25 (≈ 30.6 µM) |
| CO[C@H]1/C=C/O[C@@]2(C)Oc3c(C)c(O)c4c(c3C2=O)C(=O)C(NCc2ccccc2)=C(NC(=O)/C(C)=C\C(=O)[C@@H]2C[C@@H]2[C@H](O)[C@@H](C)[C@@H](O)[C@@H](C)[C@H](OC(C)=O)[C@@H]1C)C4=O | < 0.005 | – | – | – |
| CO[C@H]1/C=C/O[C@@]2(C)Oc3c(C)c(O)c4c(O)c(c(/C=N/N5CCN(C)CC5)c(O)c4c3C2=O)NC(=O)/C(C)=C\C=C\[C@H](C)[C@H](O)[C@@H](C)[C@@H](O)[C@@H](C)[C@H](OC(C)=O)[C@@H]1C [RIFAMPIN] | 0.025 (≈ 0.0304 µM) | 25 (≈ 30.4 µM) | 6 (≈ 7.29 µM) | 12 (≈ 14.6 µM) |
| CO[C@H]1/C=C/O[C@@]2(C)Oc3c(C)c(O)c4c(c3C2=O)C(=O)C(NCC2CCCN(C)C2)=C(NC(=O)/C(C)=C\C(=O)[C@@H]2C[C@@H]2[C@H](O)[C@@H](C)[C@@H](O)[C@@H](C)[C@H](OC(C)=O)[C@@H]1C)C4=O (some centres undefined) | 0.025 (≈ 0.0299 µM) | 12 (≈ 14.4 µM) | 12 (≈ 14.4 µM) | 12 (≈ 14.4 µM) |
| CO[C@H]1/C=C/O[C@@]2(C)Oc3c(C)c(O)c4c(c3C2=O)C(=O)C(NCCN(C)C)=C(NC(=O)/C(C)=C\C(=O)[C@@H]2C[C@@H]2[C@H](O)[C@@H](C)[C@@H](O)[C@@H](C)[C@H](OC(C)=O)[C@@H]1C)C4=O | < 0.005 | 25 (≈ 31.4 µM) | 6 (≈ 7.54 µM) | 12 (≈ 15.1 µM) |
| CO[C@H]1/C=C/O[C@@]2(C)Oc3c(C)c(O)c4c(O)c(cc(O)c4c3C2=O)NC(=O)/C(C)=C\C=C\[C@H](C)[C@H](O)[C@@H](C)[C@@H](O)[C@@H](C)[C@H](OC(C)=O)[C@@H]1C [RIFAMYCIN] | < 0.005 | 100 (≈ 143 µM) | 100 (≈ 143 µM) | 100 (≈ 143 µM) |
| CO[C@H]1/C=C/O[C@@]2(C)Oc3c(C)c(O)c4c(c3C2=O)C(=O)C(NCCc2c[nH]cn2)=C(NC(=O)/C(C)=C\C(=O)[C@@H]2C[C@@H]2[C@H](O)[C@@H](C)[C@@H](O)[C@@H](C)[C@H](OC(C)=O)[C@@H]1C)C4=O | 0.05 (≈ 0.0611 µM) | 12 (≈ 14.7 µM) | 50 (≈ 61.1 µM) | 12 (≈ 14.7 µM) |
| COc1cc(CNC2=C3NC(=O)/C(C)=C\C(=O)[C@@H]4C[C@@H]4[C@H](O)[C@@H](C)[C@@H](O)[C@@H](C)[C@H](OC(C)=O)[C@H](C)[C@@H](OC)/C=C/O[C@@]4(C)Oc5c(C)c(O)c(c(c5C4=O)C2=O)C3=O)ccc1O | < 0.005 | 100 (≈ 116 µM) | 100 (≈ 116 µM) | 100 (≈ 116 µM) |
| CO[C@H]1/C=C/O[C@@]2(C)Oc3c(C)c(O)c4c(c3C2=O)/C(=N/[C@@H]2CC[C@@H](O)O[C@H]2C)C=C(NC(=O)/C(C)=C\C(=O)[C@@H]2C[C@@H]2[C@H](O)[C@@H](C)[C@@H](O)[C@@H](C)[C@H](OC(C)=O)[C@@H]1C)C4=O | 0.025 (≈ 0.0304 µM) | 100 (≈ 122 µM) | > 100 | > 100 |
| CO[C@H]1/C=C/O[C@@]2(C)Oc3c(C)c(O)c4c(c3C2=O)C(=O)C(NCc2ccc(N(C)C)cc2)=C(NC(=O)/C(C)=C\C(=O)[C@@H]2C[C@@H]2[C@H](O)[C@@H](C)[C@@H](O)[C@@H](C)[C@H](OC(C)=O)[C@@H]1C)C4=O | < 0.005 | 12 (≈ 14 µM) | 23 (≈ 26.8 µM) | 12 (≈ 14 µM) |
| CNC1=C2NC(=O)C(C)CC(=O)[C@@H]3C[C@@H]3[C@H](O)[C@@H](C)[C@@H](O)[C@@H](C)[C@H](OC(C)=O)[C@H](C)[C@@H](OC)/C=C/O[C@@]3(C)Oc4c(C)c(O)c(c(c4C3=O)C1=O)C2=O (some centres undefined) | 0.5 (≈ 0.675 µM) | – | – | – |
| CO[C@H]1/C=C/O[C@@]2(C)Oc3c(C)c(O)c4c(c3C2=O)C(=O)C(NCCc2ccc(O)cc2)=C(NC(=O)/C(C)=C\C(=O)[C@@H]2C[C@@H]2[C@H](O)[C@@H](C)[C@@H](O)[C@@H](C)[C@H](OC(C)=O)[C@@H]1C)C4=O | < 0.005 | > 100 | > 100 | > 50 |
| CO[C@H]1/C=C/O[C@@]2(C)Oc3c(C)c(O)c4c(c3C2=O)C(=O)C(NCc2cccnc2)=C(NC(=O)/C(C)=C\C(=O)[C@@H]2C[C@@H]2[C@H](O)[C@@H](C)[C@@H](O)[C@@H](C)[C@H](OC(C)=O)[C@@H]1C)C4=O | < 0.005 | 25 (≈ 30.6 µM) | 6 (≈ 7.35 µM) | 12 (≈ 14.7 µM) |
| CO[C@H]1/C=C/O[C@@]2(C)Oc3c(C)c(O)c4c(c3C2=O)C(=O)C(NCCCO)=C(NC(=O)/C(C)=C\C(=O)[C@@H]2C[C@@H]2[C@H](O)[C@@H](C)[C@@H](O)[C@@H](C)[C@H](OC(C)=O)[C@@H]1C)C4=O | 0.025 (≈ 0.0319 µM) | 25 (≈ 31.9 µM) | 12 (≈ 15.3 µM) | 12 (≈ 15.3 µM) |
| CO[C@H]1/C=C/O[C@@]2(C)Oc3c(C)c(O)c4c(c3C2=O)C(=O)C(NCCCN(C)C)=C(NC(=O)/C(C)=C\C(=O)[C@@H]2C[C@@H]2[C@H](O)[C@@H](C)[C@@H](O)[C@@H](C)[C@H](OC(C)=O)[C@@H]1C)C4=O | 0.025 (≈ 0.0309 µM) | 50 (≈ 61.7 µM) | 12 (≈ 14.8 µM) | 12 (≈ 14.8 µM) |
| CO[C@H]1/C=C/O[C@@]2(C)Oc3c(C)c(O)c4c(c3C2=O)C(=O)C(NCc2ccccc2)=C(NC(=O)C(C)(NCc2ccccc2)CC(=O)[C@@H]2C[C@@H]2[C@H](O)[C@@H](C)[C@@H](O)[C@@H](C)[C@H](OC(C)=O)[C@@H]1C)C4=O (some centres undefined) | 0.25 (≈ 0.271 µM) | – | – | – |
| CO[C@H]1/C=C/O[C@@]2(C)Oc3c(C)c(O)c4c(c3C2=O)C(=O)C(NCCCN2CCC(=O)C2)=C(NC(=O)/C(C)=C\C(=O)[C@@H]2C[C@@H]2[C@H](O)[C@@H](C)[C@@H](O)[C@@H](C)[C@H](OC(C)=O)[C@@H]1C)C4=O | 0.005 (≈ 0.00588 µM) | – | 50 (≈ 58.8 µM) | 25 (≈ 29.4 µM) |
| CO[C@H]1/C=C/O[C@@]2(C)Oc3c(C)c(O)c4c(c3C2=O)C(=O)C(NC2CCCCC2)=C(NC(=O)/C(C)=C\C(=O)[C@@H]2C[C@@H]2[C@H](O)[C@@H](C)[C@@H](O)[C@@H](C)[C@H](OC(C)=O)[C@@H]1C)C4=O | 0.25 (≈ 0.31 µM) | – | – | – |
| CO[C@H]1/C=C/O[C@@]2(C)Oc3c(C)c(O)c4c(c3C2=O)C(=O)C=C(NC(=O)C(C)CC(=O)[C@@H]2C[C@@H]2[C@H](O)[C@@H](C)[C@@H](O)[C@@H](C)[C@H](OC(C)=O)[C@@H]1C)C4=O (some centres undefined) | 0.5 (≈ 0.702 µM) | – | – | – |
